Data taken from ChEMBL document CHEMBL1146867, “Novel antibacterial class: a series of tetracyclic derivatives” (J Med Chem, 2006).
Values after ≈ are worked out from the molar mass of the structure shown.

Experiments:
Assay type in all cases: functional
[1] = system: Streptococcus pneumoniae; assay: Inhibition on Streptococcus pneumoniae translation by uncoupled translation assay
Procedure, shortened: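 The assay was cell-free and translation-only (uncoupled), using S. pneumoniae material. Dried test compound was mixed with S30 extract, luciferase-encoding mRNA and a complete amino acid mix. The mix was incubated to allow translation, and the reaction was stopped with kanamycin. Luciferin reagent was then added, and read-out was by flash luminescence. Results are given as IC50.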

[2] = system: Streptococcus pneumoniae; assay: Antibacterial activity against quinolone-resistant Streptococcus pneumoniae ATCC 7257
Procedure, shortened: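 MIC by broth microdilution following National Committee for Clinical Laboratory Standards methods for dilution susceptibility testing of aerobically growing bacteria, against the quinolone-resistant S. pneumoniae strain 7257.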

[3] = system: Streptococcus pneumoniae; assay: Antibacterial activity against quinolone-susceptible Streptococcus pneumoniae ATCC 6303
Procedure, shortened: (§1)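 MICs were determined by broth microdilution following the National Committee for Clinical Laboratory Standards method for aerobically growing bacteria.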

[4] = system: Haemophilus influenzae; assay: Antibacterial activity against quinolone-susceptible Haemophilus influenzae 1435; procedure, shortened: as §1
[5] = system: JIYOYE; assay: Cytotoxicity against human B cells by Jijoye assay; settings: read-out: LD50 (the source's name)
[6] = system: Streptococcus pneumoniae; assay: Inhibition on Streptococcus pneumoniae translation by transcription/translation coupled assay

With `C=CC[C@@H]1Oc2cc3c(O)c(C(=O)O)cnc3nc2N2CCC[C@@H]12` the IC50 [1] was 47 µM, the MIC [2] was 8 µg/mL (≈ 24.4 µM) and the MIC [3] was greater than 64 µg/mL. It also gave an MIC [4] of 64 µg/mL (≈ 196 µM) and a CC50 [5] greater than 100 µg/mL.
For `CC(C)(C)n1cc(C(=O)O)c(=O)c2cc3c(nc21)N1CCC[C@H]1C(=O)N3`, the IC50 [1] was greater than 200 µM, the MIC [2] was greater than 64 µg/mL and the MIC [3] was greater than 64 µg/mL. For the same compound, the MIC [4] was greater than 32 µg/mL and the CC50 [5] was greater than 100 µg/mL.
`O=C(O)c1cnc2nc3c(cc2c1O)OC[C@@H]1C[C@@H](O)CN31` was tested, and the IC50 [1] was 6.9 µM, the MIC [2] was 16 µg/mL (≈ 52.8 µM) and the MIC [3] was 64 µg/mL (≈ 211 µM). It also gave an MIC [4] of 16 µg/mL (≈ 52.8 µM) and a CC50 [5] greater than 100 µg/mL.
In the case of `O=C(O)c1cnc2nc3c(cc2c1O)OCCN3`, the IC50 [1] is reported as 100 µM, the MIC [2] is reported as greater than 64 µg/mL and the MIC [3] is reported as greater than 64 µg/mL. The MIC [4] was 32 µg/mL (≈ 129 µM) and the CC50 [5] was greater than 100 µg/mL.
Compound `O=C(O)c1cnc2nc3c(cc2c1O)OC[C@@H]1CCN31` has an IC50 [1] of 7.5 µM, an MIC [2] of 2 µg/mL (≈ 7.32 µM) and an MIC [3] of 16 µg/mL (≈ 58.6 µM). It also gave an MIC [4] of 8 µg/mL (≈ 29.3 µM) and a CC50 [5] greater than 100 µg/mL.
Work on `C[C@@H]1Oc2cc3c(O)c(C(=O)O)cnc3nc2N2CCC[C@@H]12` yielded an IC50 [1] of 8.7 µM, an MIC [2] of 4 µg/mL (≈ 13.3 µM) and an MIC [3] of 8 µg/mL (≈ 26.6 µM). For the same compound, the MIC [4] was 32 µg/mL (≈ 106 µM) and the CC50 [5] was greater than 100 µg/mL.
Work on `O=C(O)c1cnc2nc3c(cc2c1O)OCC1CCCCN31` (stereo unspecified) yielded an IC50 [1] of 63 µM, an MIC [2] of 16 µg/mL (≈ 53.1 µM) and an MIC [3] greater than 64 µg/mL. The MIC [4] was 8 µg/mL (≈ 26.6 µM) and the CC50 [5] was greater than 100 µg/mL.
In the case of `C=CCC12CCCN1c1nc3ncc(C(=O)O)c(O)c3cc1OC2` (stereo unspecified), the IC50 [1] is reported as greater than 300 µM, the MIC [2] is reported as greater than 64 µg/mL and the MIC [3] is reported as greater than 64 µg/mL. For the same compound, the MIC [4] was greater than 64 µg/mL and the CC50 [5] was greater than 100 µg/mL.
With `CN1C[C@@H]2CCCN2c2nc3ncc(C(=O)O)c(O)c3cc21` the IC50 [1] was 0.89 µM, the MIC [2] was 2 µg/mL (≈ 6.66 µM) and the MIC [3] was 8 µg/mL (≈ 26.6 µM). The MIC [4] was 8 µg/mL (≈ 26.6 µM) and the CC50 [5] was greater than 100 µg/mL.
`O=C(O)c1cnc2nc3c(cc2c1O)OC[C@@H]1CCCN31` gave an IC50 [1] of 5.2 µM, an MIC [2] of 1 µg/mL (≈ 3.48 µM) and an MIC [3] of 4 µg/mL (≈ 13.9 µM). The MIC [4] was 2 µg/mL (≈ 6.96 µM) and the CC50 [5] was greater than 100 µg/mL.
For `CN1CCOc2cc3c(O)c(C(=O)O)cnc3nc21`, the IC50 [1] was 70 µM, the MIC [2] was 32 µg/mL (≈ 122 µM) and the MIC [3] was greater than 64 µg/mL. It also gave an MIC [4] of 32 µg/mL (≈ 122 µM) and a CC50 [5] greater than 100 µg/mL.
With `O=C(O)c1cnc2cc(N3CCNCC3)c(F)cc2c1O` the IC50 [1] was 141 µM, the MIC [2] was greater than 64 µg/mL and the MIC [3] was greater than 64 µg/mL.
In the case of `O=C(O)c1cnc2nc3c(cc2c1O)NC(=O)[C@@H]1CCCN31`, the IC50 [1] is reported as 22 µM, the MIC [2] is reported as greater than 64 µg/mL and the MIC [3] is reported as greater than 64 µg/mL. For the same compound, the MIC [4] was greater than 64 µg/mL and the CC50 [5] was greater than 100 µg/mL.
For `CC12CCCN1c1nc3ncc(C(=O)O)c(O)c3cc1OC2` (stereo unspecified), the IC50 [1] was 107 µM, the MIC [2] was 32 µg/mL (≈ 106 µM) and the MIC [3] was greater than 64 µg/mL. The MIC [4] was 32 µg/mL (≈ 106 µM) and the CC50 [5] was greater than 100 µg/mL.
For `CC(=O)N1C[C@@H]2CCCN2c2nc3ncc(C(=O)O)c(O)c3cc21`, the IC50 [1] was 7 µM, the MIC [3] was 16 µg/mL (≈ 48.7 µM) and the MIC [4] was 4 µg/mL (≈ 12.2 µM).
Compound `O=C(O)c1cn(C2CC2)c2nc3c(cc2c1=O)OC[C@@H]1CCCN31` has an IC50 [1] greater than 100 µM, an MIC [2] of 8 µg/mL (≈ 24.4 µM) and an MIC [3] greater than 64 µg/mL.
`O=C(O)c1cnc2nc(N3CCC[C@@H]3CO)c(F)cc2c1O` gave an MIC [2] greater than 64 µg/mL, an MIC [3] greater than 64 µg/mL and an MIC [4] greater than 64 µg/mL. It also gave a CC50 [5] greater than 100 µg/mL and an IC50 [6] of 75 µM.
`O=C(O)c1cnc2nc(N3CCCC3)c(F)cc2c1O` was tested, and the MIC [2] was 4 µg/mL (≈ 14.4 µM), the MIC [3] was 16 µg/mL (≈ 57.7 µM) and the MIC [4] was less than 1 µg/mL. For the same compound, the CC50 [5] was greater than 100 µg/mL.
Compound `C=CC[C@H]1Oc2cc3c(O)c(C(=O)O)cnc3nc2N2CCC[C@@H]12` has an IC50 [1] greater than 300 µM, an MIC [2] greater than 64 µg/mL and an MIC [3] greater than 64 µg/mL. For the same compound, the MIC [4] was greater than 64 µg/mL and the CC50 [5] was greater than 100 µg/mL.
In the case of `O=C(O)c1cnc2nc3c(cc2c1O)NC[C@@H]1CCCN31`, the IC50 [1] is reported as 10 µM, the MIC [2] is reported as 8 µg/mL (≈ 27.9 µM) and the MIC [3] is reported as 16 µg/mL (≈ 55.9 µM). For the same compound, the MIC [4] was 8 µg/mL (≈ 27.9 µM) and the CC50 [5] was 18 µg/mL (≈ 62.9 µM).
`CCN1CCOc2cc3c(O)c(C(=O)O)cnc3nc21` gave an IC50 [1] of 84 µM, an MIC [2] of 32 µg/mL (≈ 116 µM) and an MIC [3] greater than 64 µg/mL. The MIC [4] was 64 µg/mL (≈ 233 µM) and the CC50 [5] was greater than 100 µg/mL.
`O=C(O)c1cnc2nc3c(cc2c1O)N(c1ccccc1)C[C@@H]1CCCN31` gave an IC50 [1] of 64 µM, an MIC [2] greater than 64 µg/mL and an MIC [3] greater than 64 µg/mL. For the same compound, the MIC [4] was greater than 64 µg/mL and the CC50 [5] was greater than 100 µg/mL.
For `COc1ccc(Cn2cc(C(=O)O)c(=O)c3cc4c(nc32)N2CCC[C@H]2CO4)c(OC)c1`, the IC50 [1] was 57 µM, the MIC [2] was 32 µg/mL (≈ 73.2 µM) and the MIC [3] was greater than 64 µg/mL. For the same compound, the MIC [4] was greater than 64 µg/mL and the CC50 [5] was 12 µg/mL (≈ 27.4 µM).
`O=C(O)c1cnc2nc3c(cc2c1O)OC[C@H]1CCCN31` was tested, and the IC50 [1] was 10.5 µM, the MIC [2] was 1 µg/mL (≈ 3.48 µM) and the MIC [3] was 8 µg/mL (≈ 27.8 µM). It also gave an MIC [4] of 4 µg/mL (≈ 13.9 µM) and a CC50 [5] greater than 100 µg/mL.
With `COc1ccc(Cn2cc(C(=O)O)c(=O)c3cc4c(nc32)N2CCC[C@@H]2CO4)c(OC)c1` the IC50 [1] was 229 µM, the MIC [2] was 16 µg/mL (≈ 36.6 µM) and the MIC [3] was greater than 64 µg/mL. For the same compound, the MIC [4] was greater than 64 µg/mL and the CC50 [5] was 6 µg/mL (≈ 13.7 µM).
In the case of `N[C@H]1C[C@H]2COc3cc4c(O)c(C(=O)O)cnc4nc3N2C1`, the IC50 [1] is reported as 2.7 µM, the MIC [2] is reported as greater than 64 µg/mL and the MIC [3] is reported as greater than 64 µg/mL. It also gave an MIC [4] greater than 64 µg/mL and a CC50 [5] greater than 100 µg/mL.
In the case of `C[C@H]1Oc2cc3c(O)c(C(=O)O)cnc3nc2N2CCCC12` (single isomer, unassigned), the IC50 [1] is reported as 125 µM, the MIC [2] is reported as 32 µg/mL (≈ 106 µM) and the MIC [3] is reported as 64 µg/mL (≈ 212 µM). For the same compound, the MIC [4] was 64 µg/mL (≈ 212 µM) and the CC50 [5] was greater than 100 µg/mL.
Work on `O=C(O)c1cn(C2CC2)c2cc(N3CCNCC3)c(F)cc2c1=O` [CIPROFLOXACIN] yielded an IC50 [1] of 200 µM, an MIC [2] of 16 µg/mL (≈ 48.3 µM) and an MIC [3] of 2 µg/mL (≈ 6.04 µM).
